Assay [1] deals with FM3A. The assay can be described thus: Antiproliferative activity against mouse FM3A cells after 48 hrs. Format: functional, cell-based. A digest of the protocol: (§1)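 Cells in growth medium grown with variable compound concentrations at 37 °C in humidified CO2-controlled atmosphere; incubation 48 h for L1210 and FM3A, 72 h for CEM, 96 h for HeLa. Cell number counted by Coulter counter; IC50 = concentration inhibiting proliferation by 50%.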

Assay [2] has as its system HeLa. The assay can be described thus: Antiproliferative activity against human HeLa cells after 96 hrs. Format: functional, cell-based. A digest of the protocol:
as §1

Assay [3] in a line: Antiproliferative activity against human NCI60 cells. Format: functional, cell-based.
Assay [4] concerns CCRF-CEM. Briefly: Antiproliferative activity against human CEM cells after 72 hrs. Format: cell-based. A digest of the protocol: as §1
Assay [5] deals with T1, Bone morphogenetic protein receptor type-1B (Homo sapiens, UniProt O00238). The assay can be described thus: Binding affinity to BMPR1B at >30 uM by multi dose competitive binding assay.
The test system of assay [6] is L1210. The assay can be described thus: Antiproliferative activity against mouse L1210 cells after 48 hrs. Format: functional, cell-based. To be noted: L1210, 48 h. A digest of the protocol:
as §1

Assay [7] deals with T1, Bone morphogenetic protein receptor type-1B. Briefly: Binding affinity to BMPR1B by multi dose competitive binding assay.
For assay [8], the target named is Epidermal growth factor receptor (Homo sapiens) (UniProt P00533). Briefly: Inhibition of EGFR at 10 uM after 1 hr by competitive binding assay. The gist of the method:
(§2)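 Single-dose competitive binding at 10 μM against immobilized ATP-site ligands (DiscoveRx): phage-tagged or HEK-293-expressed DNA-tagged kinase with ligand-loaded streptavidin magnetic beads in 20% SeaBlock, 0.17× PBS, 0.05% Tween 20, 6 mM DTT, 1 h room temperature with shaking. Beads washed, eluted with 0.5 μM free ligand for 30 min; bound kinase quantified by qPCR as % binding inhibition.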

The target in assay [9] is Tyrosine-protein kinase Tec (Homo sapiens) (UniProt P42680). Briefly: Inhibition of TEC at 10 uM after 1 hr by competitive binding assay. The gist of the method: as §2
Assay [10] deals with Tyrosine-protein kinase ABL1 (Homo sapiens) (UniProt P00519). Briefly: Inhibition of ABL1 at 10 uM after 1 hr by competitive binding assay. A digest of the protocol: as §2
Assay [11] addresses NT-3 growth factor receptor (Homo sapiens) (UniProt Q16288). Briefly: Inhibition of NTRK3 at 10 uM after 1 hr by competitive binding assay. The gist of the method: as §2
In assay [12] the target is Homeodomain-interacting protein kinase 1 (Homo sapiens) (UniProt Q86Z02). Briefly: Inhibition of HIPK1 at 10 uM after 1 hr by competitive binding assay. The gist of the method: as §2
For assay [13], the target named is Protein kinase C epsilon type (Homo sapiens) (UniProt Q02156). The assay can be described thus: Inhibition of PRKCE at 10 uM after 1 hr by competitive binding assay. A digest of the protocol: as §2
For assay [14], the target named is Receptor-type tyrosine-protein kinase FLT3 (Homo sapiens) (UniProt P36888). The assay can be described thus: Inhibition of FLT-3 kinase at 10 uM after 1 hr by competitive binding assay. The gist of the method: as §2
Assay [15] deals with Mitogen-activated protein kinase 11 (Homo sapiens) (UniProt Q15759). The assay can be described thus: Inhibition of MAPK11 at 10 uM after 1 hr by competitive binding assay. A digest of the protocol:
as §2

Assay [16] addresses Receptor tyrosine-protein kinase erbB-2 (Homo sapiens) (UniProt P04626). Briefly: Inhibition of ErbB2 at 10 uM after 1 hr by competitive binding assay. A digest of the protocol: as §2
Assay [17] has as its target Serine/threonine-protein kinase DCLK1 (Homo sapiens) (UniProt O15075). Briefly: Inhibition of DCLK1 at 10 uM after 1 hr by competitive binding assay. A digest of the protocol: as §2
Assay [18] addresses Serine/threonine-protein kinase Nek2 (Homo sapiens) (UniProt P51955). The assay can be described thus: Inhibition of NEK2 at 10 uM after 1 hr by competitive binding assay. A digest of the protocol: as §2
Assay [19] has as its target MAP kinase-interacting serine/threonine-protein kinase 2 (Homo sapiens) (UniProt Q9HBH9). The assay can be described thus: Inhibition of MKNK2 at 10 uM after 1 hr by competitive binding assay. The gist of the method: as §2
Assay [20] concerns the target T1, Bone morphogenetic protein receptor type-1B. The assay can be described thus: Inhibition of BMPR1B at 10 uM after 1 hr by competitive binding assay. The gist of the method:
as §2

In assay [21] the target is Tyrosine-protein kinase Blk (Homo sapiens) (UniProt P51451). The assay can be described thus: Inhibition of Blk at 10 uM after 1 hr by competitive binding assay. The gist of the method:
as §2

The target in assay [22] is Myosin light chain kinase (Homo sapiens) (UniProt Q32MK0). The assay can be described thus: Inhibition of MYLK3 at 10 uM after 1 hr by competitive binding assay. The gist of the method: as §2
Assay [23] concerns the target Myosin light chain kinase family member 4 (Homo sapiens) (UniProt Q86YV6). Briefly: Inhibition of MYLK4 at 10 uM after 1 hr by competitive binding assay. The gist of the method:
as §2

For assay [24], the target named is Non-receptor tyrosine-protein kinase TYK2 (Homo sapiens) (UniProt P29597). The assay can be described thus: Inhibition of TYK2 at 10 uM after 1 hr by competitive binding assay. The gist of the method: as §2
Assay [25] addresses Ribosomal protein S6 kinase alpha-1 (Homo sapiens) (UniProt Q15418). Briefly: Inhibition of RPS6KA1 kinase at 10 uM after 1 hr by competitive binding assay. The gist of the method: as §2
Assay [26] addresses Casein kinase II subunit alpha' (Homo sapiens) (UniProt P19784). The assay can be described thus: Inhibition of CSNK2A2 at 10 uM after 1 hr by competitive binding assay. The gist of the method: as §2
Assay [27] concerns the target Serine/threonine-protein kinase PAK 3 (Homo sapiens) (UniProt O75914). Briefly: Inhibition of PAK3 at 10 uM after 1 hr by competitive binding assay. A digest of the protocol:
as §2

Assay [28] addresses MAP/microtubule affinity-regulating kinase 3 (Homo sapiens) (UniProt P27448). The assay can be described thus: Inhibition of MARK3 at 10 uM after 1 hr by competitive binding assay.
Assay [29] addresses Inhibitor of nuclear factor kappa-B kinase subunit alpha (Homo sapiens) (UniProt O15111). Briefly: Inhibition of IKKalpha at 10 uM after 1 hr by competitive binding assay. A digest of the protocol: as §2
For assay [30], the target named is Tyrosine-protein kinase BTK (Homo sapiens) (UniProt Q06187). The assay can be described thus: Inhibition of BTK at 10 uM after 1 hr by competitive binding assay. The gist of the method:
as §2

The target of assay [31] is Casein kinase I isoform gamma-2 (Homo sapiens) (UniProt P78368). The assay can be described thus: Inhibition of CSNK1G2 at 10 uM after 1 hr by competitive binding assay. A digest of the protocol:
as §2

Structures are written as SMILES. Values after ≈ are worked out from the molar mass of the structure shown. Active and inactive are the calls of the source. The calls are words filed in the database; no cut-off is given here.

Regarding `CNC(=O)NC[C@H]1O[C@@H](n2cnc3c(NC(=O)Nc4ccccc4)ncnc32)[C@H](O[Si](C)(C)C(C)(C)C)[C@@H]1O[Si](C)(C)C(C)(C)C`, the IC50 in assay [1] was 5.9 µg/mL (≈ 8.79 µM); in assay [2], 3.2 µg/mL (≈ 4.77 µM); in assay [3] it was below 10 µM; in assay [4], 8.3 µg/mL (≈ 12.4 µM); in assay [6], 3.8 µg/mL (≈ 5.66 µM). The outcome in [5] was inactive.

On to `CNC(=O)NC[C@H]1O[C@@H](n2cnc3c(NC(=O)Nc4ccccc4)ncnc32)[C@H](O)[C@@H]1O`, for which the affinity in assay [7], expressed as Kd, was 11.5 µM. In addition, the inhibition is 31% in [8]; 37% in assay [9]; 30% in assay [10]; 40% in assay [11]; 30% in assay [12]; 38% in assay [13]. Besides, the inhibition was 33% in [14]; 37% in [15]; 35% in assay [16]; 41% in [17]; 33% in assay [18]; 37% in assay [19]. In addition, the inhibition was 45% in assay [20], 32% in [21], 43% in assay [22] and 38% in [23].

Turning to `CCOC(=O)C[C@H]1[C@@H](O[Si](C)(C)C(C)(C)C)[C@H](n2cnc3c(NC(=O)Nc4ccccc4)ncnc32)O[C@@H]1CNC(=O)NC`, the inhibition came to 31% in assay [24]; 40% in [25]; 31% in [26]; 31% in assay [14]; 33% in [27]; 34% in assay [28]. In addition, the inhibition in assay [29] came out at 37%; in [30] it was 35%; in assay [20], 47%; in [31] it was 38%.

In general, IC50 refers to the midpoint of a concentration-inhibition curve. Low readings indicate higher potency, high ones lower potency. Broadly, the Kd is a measure of binding affinity in units of concentration. A lower Kd goes with higher affinity. In general, inhibition refers to the share of the control response that was lost under treatment. Read a high inhibition as strong suppression.

The values are drawn from ChEMBL document CHEMBL1933013, “Synthesis, SAR, and preliminary mechanistic evaluation of novel antiproliferative N⁶,5'-bis-ureido- and 5'-carbamoyl-N⁶-ureidoadenosine derivatives” (Bioorg Med Chem, 2012).
